Screening data deposited in PubChem by several laboratories.
A selection: hits, their analogues and other compounds. The true share with any hit is near 4.1%.
hERG protect: shields human hERG channel from block by proarrhythmic agents; Q12809; CHO-hERG, FluxOR thallium flux, dofetilide IC70 present; hit rate 0.51% among 310,000; AID 1511; activation (rescue from dofetilide block), less the hit threshold, % at 10 µM;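 active means activation above the mean of controls blocked by dofetilide plus 5 SD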;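 further: thallium influx through hERG after potassium depolarization seen as dye fluorescence rise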
KCNQ1 inh: blocks the human KCNQ1 potassium channel | P51787 | CHO-K1 KCNQ1, FluxOR thallium flux fluorescence; active compounds read high | B-score at 10 µM | hit rate 1.3% among 310,000 | AID 2642;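 active means compounds whose thallium flux B-score, printed positive for inhibition, exceeds three library SD while starting fluorescence stays within three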;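 further: channel opened by potassium depolarization with thallium stimulus after 20 min compound exposure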
KCC2 mod: modulates chloride dependent transport by human KCC2. KCC2 cells, thallium flux FluoZin-2 fluorescence. hit rate 2.2% among 190,000. B-score of Tl+ flux slope (higher = more flux/activation; lower = inhibition) at 10 µM. AID 1456;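 active means thallium flux slope and its plate-corrected score both differing from the plate sample mean at a set confidence after two filtering rounds, in either direction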;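 further: slope of fluorescence scaled to starting intensity during 10 to 20 s after thallium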
KCNK3 block: human KCNK3 channel inhibition, primary screen; O14649; CHO-KCNK3 thallium flux, FluxOR fluorescence; active compounds read low; B-score at 10 µM; hit rate 0.84% among 340,000;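 active means B-score under library mean minus 4 SD, starting fluorescence ratio at most library mean plus 5 SD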;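 further: more negative B-score means stronger inhibition of thallium flux through KCNK3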
KCNQ1 act: potentiates or activates the human KCNQ1 potassium channel; P51787; CHO-K1 KCNQ1, thallium flux FluxOR fluorescence; active compounds read high; hit rate 0.35% among 310,000; AID 2648; B-score at 10 µM;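 active means fluorescence ratio B-score, a plate-corrected score, at least three library SD, with initial intensity B-score within 5 SD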
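System: CHO-K1 cells stably expressing KCNQ1 / Medium: assay buffer for compound exposure, DMSO matched across wells / Reagent: thallium- and potassium-containing depolarizing buffer / Compound: one concentration, matched DMSO / Incubation: 20 min compound pretreatment at room temperature / Measured by: kinetic FluxOR fluorescence, 10 s baseline plus 110 s post-stimulus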
KCNK9 block: inhibitors of human KCNK9 two-pore domain potassium channel; AID 488922; HEK293 KCNK9, FluxOR thallium flux fluorescence; active compounds read low; Q9NPC2; hit rate 1.2% among 310,000; B-score at 10 µM;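 active means ratio B-score over 3 SD below the library mean, with starting fluorescence within 5 SD of its mean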;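 further: negative B-score means less thallium flux so channel inhibition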
Target sequence (Q9NPC2 whole entry, looked up, the tested form may be a part): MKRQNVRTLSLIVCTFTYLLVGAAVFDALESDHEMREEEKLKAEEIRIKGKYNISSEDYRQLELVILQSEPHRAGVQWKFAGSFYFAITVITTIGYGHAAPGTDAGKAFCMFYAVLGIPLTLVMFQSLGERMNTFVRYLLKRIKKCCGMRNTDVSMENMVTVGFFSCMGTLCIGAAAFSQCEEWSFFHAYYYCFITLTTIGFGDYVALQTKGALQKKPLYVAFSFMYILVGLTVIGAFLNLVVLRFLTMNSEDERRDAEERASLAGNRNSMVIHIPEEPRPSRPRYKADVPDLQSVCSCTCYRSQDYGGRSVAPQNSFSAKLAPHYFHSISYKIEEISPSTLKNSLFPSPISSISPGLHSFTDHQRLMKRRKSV
KCNQ1 inh valid: confirmation of human KCNQ1 potassium channel inhibitors; shares compounds with KCNQ1 inh; KCNQ1 cell line, FluxOR thallium flux fluorescence; inhibition, % at 10 µM; hit rate 93% among 1,600; AID 588353;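 active means primary screen active, with duplicate mean exceeding buffer control mean plus 3 SD of buffer wells, cut at about 28% in these data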;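 further: 0% = buffer control ratio and 100% = XE991 inhibitor control ratio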
CHO Tl flux: counter-screen for KCNQ1 inhibitors: effect in parental CHO cells; shares compounds with KCNQ1 inh; parental CHO-K1, FluxOR thallium flux fluorescence ratio; active compounds read low; zero means no signal rise above baseline; fluorescence ratio (Tl flux) at 10 µM; hit rate 21% among 1,600; AID 588366;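 active means mean of duplicate thallium-flux fluorescence ratios in parental host cells more than 5 SD below the buffer control mean, cut at about 0.38 in these data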;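 further: ratio is peak minus minimum fluorescence divided by baseline fluorescence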
KCNQ1 ephys val: human KCNQ1 inhibition validated by electrophysiology; calls only at 10 µM; shares compounds with KCNQ1 inh; AID 624120; KCNQ1-CHO cells, automated patch clamp current; hit rate 20% among 490;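 active means KCNQ1 current drop exceeding 3 SD of negative control wells, seen in both duplicate runs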;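 further: steady state current during a 2 s step from -80 to +40 mV; negative values mean current inhibition and positive values mean potentiation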
KCNQ2 spec: selectivity of KCNQ1 inhibitors: inhibition of rat KCNQ2 channel. shares compounds with KCNQ1 inh. KCNQ2 cells, FluxOR thallium flux fluorescence. inhibition, % at 10 µM. hit rate 71% among 1,600;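 active means mean percent inhibition of the KCNQ2 thallium signal more than 5 SD above the buffer-only control wells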;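 further: KCNQ2 expressed in CHO cells; 0% = buffer control wells and 100% = XE-991 inhibitor control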
KCNQ1 KCNE1 spec: KCNQ1 inhibitor that also blocks human KCNQ1/KCNE1 channel; KCNQ1/KCNE1 cells, FluxOR thallium flux fluorescence; shares compounds with KCNQ1 inh; inhibition, % at 10 µM; AID 652147; hit rate 77% among 1,600;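 active means mean percent inhibition of duplicate wells above the buffer-only control mean plus 3 SD of those controls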;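 further: 0% = buffer only wells and 100% = XE-991 inhibitor control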
Starred values were filed as active, the others as inactive; i = inactive; / = no result shown; + = active, no number.

SMILES	hERG protect	KCNQ1 inh	KCC2 mod	KCNK3 block	KCNQ1 act	KCNK9 block	KCNQ1 inh valid	CHO Tl flux	KCNQ1 ephys val	KCNQ2 spec	KCNQ1 KCNE1 spec
Cc1ccc(NC(=O)Nc2nnc(-c3ccncc3)s2)cc1C	-8	11*	0.44	i	i	i	105*	0.5	i	i	57%*
COC(=O)C(C)Sc1nnc2n(-c3cccc(C)c3)c(=O)c3c4c(sc3n12)CCCC4 (configuration not stated)	-19	6*	-1	i	i	i	42*	0.49	/	87%*	52%*
CSCc1cc(N(C)c2ccccc2)nc(-c2ccccc2)n1	-6	7*	/	i	i	i	91*	0.44	i	91%*	98%*
COc1ccc(-c2csc3ncnc(N4CCN(S(=O)(=O)c5ccc(C(C)=O)cc5)CC4)c23)cc1	-12	8*	/	i	i	i	67*	0.44	/	89%*	36%*
CCCCCN1C=CC=C/C1=C\C=C(C#N)C#N	-3	i	-3	i	i	i	/	/	/	/	/
O=C(NNC(=O)c1cccnc1SCc1cccc([N+](=O)[O-])c1)c1ccc(F)cc1	-3	i	0.62	i	i	i	/	/	/	/	/
CC(NC(=O)CCCN1C(=O)c2ccccc2C1=O)c1ccc2c(c1)CCCC2 (configuration not stated)	-4	i	-2.2	i	i	i	/	/	/	/	/
O=C(Nc1ccc(N2CCCCC2)c(Cl)c1)c1ccc2c(c1)OCCO2	-7	9*	/	i	i	i	86*	0.46	/	98%*	120%*
CC(C)(C)N=Cc1c(O)ccc2oc3c(c12)CCCC3	-16	9*	/	i	i	-7.9*	0	0.46	/	60%*	i
CCn1cc(C(=O)OCC(=O)NCc2ccccc2Cl)c(=O)c2ccc(C)nc21	-8	i	-2	i	i	i	/	/	/	/	/
N#CC(C#N)=C1C(=O)N(CCN2CCOCC2)c2ccccc21	-6	i	0.27	i	i	i	/	/	/	/	/
O=C(Nc1cccc(F)c1)N1CC=C(c2ccc(Cl)cc2)CC1	-11	13*	-0.57	i	i	i	132*	0.44	i	103%*	168%*
Cc1ccc(NC(=O)c2sc3nc(C)nc(N4CCN(c5ccccn5)CC4)c3c2C)c(C)c1	-13	8*	0.068	i	i	i	84*	0.46	/	97%*	98%*
O=C(c1cc(-c2ccccc2)nn1-c1ccccc1)N1CCN(S(=O)(=O)c2ccc(F)cc2)CC1	-10	6*	/	i	i	i	57*	0.46	/	81%*	37%*
CC(NC(=S)NC1CCC(C(C)(C)C)CC1)c1ccccc1 (configuration not stated)	-10	9*	/	i	i	i	134*	0.43	i	74%*	106%*
COc1ccc(CCNc2nc(C)nc3c2oc2ccccc23)cc1OC	-35	10*	-0.88	i	i	i	120*	0.45	i	123%*	78%*
CCN(CC)S(=O)(=O)c1ccc2oc(C(=O)NCC3COc4ccccc4O3)c(C)c2c1 (configuration not stated)	-15	8*	-0.04	i	i	i	96*	0.44	i	81%*	128%*
CCOC(=O)c1c(C)nc2ccc(Cl)cc2c1-c1ccccc1	-10	7*	-0.68	i	i	i	122*	0.49	i	117%*	154%*
C=C(C)COc1ccc(-c2ncnc(C(F)(F)F)c2-c2ccccc2)c(O)c1	-1	i	/	i	i	i	/	/	/	/	/
Cc1ccc(CN=C(Nc2ccccc2)NC2CCCCC2)cc1	-4	9*	0.16	i	i	i	68*	0.53	/	i	41%*
CCCCN(C)CCCNC(=O)c1cn(C)c2ccc(S(=O)(=O)N(C)C3CCCCC3)cc2c1=O	-12	i	/	i	i	i	/	/	/	/	/
O=C(c1ccc(-c2ccccc2Cl)o1)N1CCN(c2ccccc2O)CC1	-20	8*	/	i	i	i	+	0.39	i	i	i
COc1ccc(-c2cnc(SCC(=O)Nc3ccc4c(c3)OCO4)n2Cc2ccco2)cc1	-6	i	0.22	i	i	i	/	/	/	/	/
COc1ccc(NC(=O)c2cc3n(n2)C(C(F)(F)F)CC(c2ccc4c(c2)OCO4)N3)cc1OC (configuration not stated)	/	/	-0.68	i	/	/	/	/	/	/	/
CCn1c(/C=C/c2ccc(O)c(O)c2)nc2ccccc2c1=O	-17	7*	/	i	i	i	30*	0.52	/	i	i
SMILES	hERG protect	KCNQ1 inh	KCC2 mod	KCNK3 block	KCNQ1 act	KCNK9 block	KCNQ1 inh valid	CHO Tl flux	KCNQ1 ephys val	KCNQ2 spec	KCNQ1 KCNE1 spec
CC(=O)Nc1nc(S(=O)(=O)c2ccc(C)cc2)c(Cl)s1	-8	i	/	i	i	i	/	/	/	/	/
Cc1occc1-c1nnc(SCC(=O)N2CCOCC2)n1CCc1ccccc1	-4	6*	-0.13	i	i	i	36*	0.53	/	i	45%*
Cc1ccc(C23CC4CC(CC(C(=O)NC(C)C)(C4)C2)C3)cc1	-3	i	/	i	i	i	/	/	/	/	/
O=C(NC(c1ccc(Cl)cc1)c1c(O)ccc2ccccc12)c1ccccc1 (configuration not stated)	/	/	-0.02	i	/	/	/	/	/	/	/
CC1(C)Cc2ccccc2-c2nc(-c3ccccc3)oc(=O)c21	-14	10*	/	i	i	i	102*	0.44	/	99%*	130%*
COCCn1c(-c2ccc(NC(C)=O)cc2)nc2c1c(=O)[nH]c(=O)n2CC(C)C	-12	i	/	i	i	i	/	/	/	/	/
COc1ccc(/C=C2\COc3ccccc3C2=O)cc1OC	-1	i	0.033	i	i	i	/	/	/	/	/
COc1ccc(NS(=O)(=O)c2ccc3oc(SC(C)C(N)=O)nc3c2)cc1 (configuration not stated)	-13	i	/	i	i	i	/	/	/	/	/
O=C(CCc1nc2ccccc2c(=O)[nH]1)N1CCN(S(=O)(=O)c2cccc(F)c2)CC1	-8	i	/	i	i	i	/	/	/	/	/
CC(NC(N)=O)C(=O)NCC(=O)OCc1ccccc1 (configuration not stated)	-4	i	1	i	i	i	/	/	/	/	/
